Reference: ChEMBL document CHEMBL1154218, “Design and synthesis of dipeptidyl nitriles as potent, selective, and reversible inhibitors of cathepsin C” (Bioorg Med Chem Lett, 2009)

Experiments:
Dipeptidyl peptidase 1 = Dipeptidyl peptidase 1 (Homo sapiens, UniProt P53634); experiment: Inhibition of human recombinant cathepsin C
Outline: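 Enzyme: purified human recombinant cathepsin C. IC50 in nM given as mean with standard deviation of at least three experiments.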

[1] = Metabolic stability in rat whole blood assessed as compound remaining after 30 mins; format: ADME, tissue-based; settings: read-out: Activity
Outline: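 Compound incubated in fresh rat whole blood for 30 min at 25 °C. Read-out is % of intact parent remaining, with amide hydrolysis products (P2 amino acid, P1 amino nitrile) monitored.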

[2] = Half life in iv dosed rat; format: ADME, organism-based; settings: in vivo
Outline: (§1)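 Rats dosed intravenously. Plasma samples were analysed for parent and metabolites to give clearance (ml/min/kg) and half-life.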

[3] = Clearance in iv dosed rat; format: ADME, organism-based; settings: in vivo; outline: as §1
U-937 = experiment: Cytotoxicity against human U937 cells at 30 uM up to 72 hrs; format: functional, cell-based
Outline: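 Human U937 cells were exposed to compound at 30 µM for up to 72 h and assessed for cytotoxicity.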

Rattus norvegicus = organism: Rattus norvegicus; experiment: Metabolic stability in rat whole blood

Sequence of Dipeptidyl peptidase 1 (P53634 25-134 limits assumed): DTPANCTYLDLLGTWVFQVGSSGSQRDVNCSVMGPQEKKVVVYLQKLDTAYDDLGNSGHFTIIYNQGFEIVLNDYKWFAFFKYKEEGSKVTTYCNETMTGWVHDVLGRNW
Sequence of Dipeptidyl peptidase 1 (P53634 231-394 limits assumed): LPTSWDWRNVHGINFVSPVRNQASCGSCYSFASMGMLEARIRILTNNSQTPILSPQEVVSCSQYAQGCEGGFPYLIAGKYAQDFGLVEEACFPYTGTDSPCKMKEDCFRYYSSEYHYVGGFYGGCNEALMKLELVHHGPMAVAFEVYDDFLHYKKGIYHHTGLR
Sequence of Dipeptidyl peptidase 1 (P53634 395-463 limits assumed): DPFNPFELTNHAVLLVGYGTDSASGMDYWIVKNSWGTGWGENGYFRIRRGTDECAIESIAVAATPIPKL

| Structure (SMILES) | IC50 (Dipeptidyl peptidase 1) [nM] | also measured |
| --- | --- | --- |
| N#CC1(NC(=O)[C@@H](N)Cc2cccs2)CCC1 | 1830 |  |
| N#CC1(NC(=O)[C@@H](N)Cc2cccs2)CC1c1ccccc1 (mixture of isomers) | 1230 |  |
| N#CC1(NC(=O)[C@@H]2C[C@H](F)CN2)CC1 | 880 |  |
| CC(C)(C)[C@@H](C#N)NC(=O)[C@@H](N)Cc1cccs1 | > 3000 | remaining at 0.5 h [1]: 83% |
| CC(C)[C@@H](C#N)NC(=O)[C@@H](N)Cc1cccs1 | 215 | remaining at 0.5 h [1]: 11% |
| N#C[C@H](CC1CCCCC1)NC(=O)[C@@H](N)Cc1cccs1 | 5.1 |  |
| N#CCNC(=O)[C@@H](N)Cc1cccs1 | 17 | remaining at 0.5 h [1]: 6% |
| N#C[C@H](Cc1ccc(-c2ccccc2)s1)NC(=O)[C@@H](N)Cc1cccs1 | 0.3 | half-life [2]: < 30 min; clearance [3]: > 100 mL/min/kg |
| CS[C@@H]1CN[C@H](C(=O)NC2(C#N)CC2)C1 | 336 |  |
| CC(C)(C#N)NC(=O)[C@@H](N)Cc1cccs1 | 1420 |  |
| N#C[C@@]1(NC(=O)[C@@H](N)Cc2cccs2)C[C@@H]1c1ccccc1 |  | half-life [2]: 84 min; Activity (U-937): Not toxic; clearance [3]: 35 mL/min/kg; Stability (Rattus norvegicus): Stable; remaining at 0.5 h [1]: > 98% |
| N#CC1(NC(=O)[C@@H](N)Cc2cccs2)CC1 | 12 | half-life [2]: 30 min; clearance [3]: 113 mL/min/kg; remaining at 0.5 h [1]: 92% |
| N#C[C@@H](NC(=O)[C@@H](N)Cc1cccs1)C(c1ccccc1)c1ccccc1 | 3.8 | half-life [2]: < 30 min; clearance [3]: > 100 mL/min/kg |
| CSCC[C@H](N)C(=O)NCCc1c[nH]c2ccccc12 | 11000 |  |
| CC1(C)CC1(C#N)NC(=O)[C@@H](N)Cc1cccs1 (stereo partly drawn) | 63 |  |
| N#C[C@H](Cc1nc2ccccc2s1)NC(=O)[C@@H](N)Cc1cccs1 | 0.7 | half-life [2]: < 30 min; clearance [3]: > 100 mL/min/kg |

Now from value to compound, other results behind:

| IC50 (Dipeptidyl peptidase 1) [nM] | Structure (SMILES) | also measured |
| --- | --- | --- |
| 5.8 | N#C[C@H](Cc1c[nH]c2ccccc12)NC(=O)[C@@H](N)Cc1cccs1 | remaining at 0.5 h [1]: 0% |
| 2500 | C[C@@H]1CN[C@H](C(=O)N[C@H](C#N)Cc2ccccc2)C1 |  |
| 8.2 | N#C[C@H](Cc1ccc(-c2ccccc2)cc1)NC(=O)[C@@H]1C[C@H](F)CN1 |  |
| 0.9 | N#C[C@H](Cc1ccccc1)NC(=O)[C@@H](N)Cc1cccs1 | half-life [2]: < 30 min; clearance [3]: > 100 mL/min/kg; remaining at 0.5 h [1]: 0% |
| 630 | CCSC[C@H](N)C(=O)N[C@H](C#N)Cc1c[nH]c2ccccc12 |  |
| 17 | N#C[C@]1(NC(=O)[C@@H](N)Cc2cccs2)C[C@H]1c1ccccc1 |  |
| > 10000 | N#C[C@H](Cc1ccc(F)cc1)NC(=O)[C@@H]1CCCN1 |  |
| 133 | N#C[C@H](Cc1ccccc1)NC(=O)[C@@H]1C[C@H](F)CN1 |  |
| 1080 | CO[C@@H]1CN[C@H](C(=O)N[C@H](C#N)Cc2ccccc2)C1 |  |
| 200 | CSCC[C@H](N)C(=O)N[C@H](C#N)Cc1c[nH]c2ccccc12 |  |
| 1.7 | CS[C@@H]1CN[C@H](C(=O)N[C@H](C#N)Cc2ccc(-c3ccccc3)cc2)C1 |  |
| 1580 | CCSCC[C@H](N)C(=O)N[C@H](C#N)Cc1c[nH]c2ccccc12 |  |
| 11 | N#C[C@H](CCc1ccccc1)NC(=O)[C@@H](N)Cc1cccs1 |  |
| 495 | N#C[C@H](Cc1ccccc1)NC(=O)[C@@H]1C[C@H](Cl)CN1 |  |
| 330 | CC(C)[C@H](N)C(=O)N[C@H](C#N)Cc1c[nH]c2ccccc12 |  |
| 4810 | N#C[C@H](Cc1ccccc1)NC(=O)[C@@H]1CCCN1 |  |
| 2190 | N#C[C@]1(NC(=O)[C@@H]2C[C@H](F)CN2)C[C@H]1c1ccccc1 |  |
| 271 | CCS[C@@H]1CN[C@H](C(=O)N[C@H](C#N)Cc2ccccc2)C1 |  |
| 1 | N#C[C@H](Cc1ccc2ccccc2c1)NC(=O)[C@@H](N)Cc1cccs1 | half-life [2]: < 30 min; clearance [3]: > 100 mL/min/kg |
| 29 | CS[C@@H]1CN[C@H](C(=O)N[C@H](C#N)Cc2ccccc2)C1 |  |
